Assay results: ChEMBL document CHEMBL3112554, “Discovery of simplified N²-substituted pyrazolo[3,4-d]pyrimidine derivatives as novel adenosine receptor antagonists: efficient synthetic approaches, biological evaluations and molecular docking studies” (Bioorg Med Chem, 2014)

Legend:
Homo sapiens [1] = organism: Homo sapiens; experiment: Selectivity ratio of Ki for human adenosine A3 receptor to Ki for human adenosine A2A receptor
[2] = molecular target: Adenosine receptors; A1 & A3 (Homo sapiens) (UniProt P30542+P0DMS8); experiment: Selectivity ratio of Ki for human adenosine A1 receptor to Ki for human adenosine A3 receptor
How it was run: (§1)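 Ratios of Ki values from displacement assays in CHO cells (3 h, room temperature). The hA1 Ki ([3H]CCPA) or the hA2A Ki ([3H]NECA) was divided by the hA3 Ki ([3H]HEMADO). Each Ki is a geometric mean of n = 3–6.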

Homo sapiens [3] = organism: Homo sapiens; experiment: Selectivity ratio of Ki for human adenosine A2A receptor to Ki for human adenosine A3 receptor; how it was run: as §1
Adenosine receptor A3 = molecular target: T1, Adenosine receptor A3 (Homo sapiens, UniProt P0DMS8); experiment: Displacement of [3H]-HEMADO from human adenosine A3 receptor expressed in CHO cells after 3 hrs by topcount scintillation counting analysis; type: cell-based
T1 sequence (P0DMS8 whole entry): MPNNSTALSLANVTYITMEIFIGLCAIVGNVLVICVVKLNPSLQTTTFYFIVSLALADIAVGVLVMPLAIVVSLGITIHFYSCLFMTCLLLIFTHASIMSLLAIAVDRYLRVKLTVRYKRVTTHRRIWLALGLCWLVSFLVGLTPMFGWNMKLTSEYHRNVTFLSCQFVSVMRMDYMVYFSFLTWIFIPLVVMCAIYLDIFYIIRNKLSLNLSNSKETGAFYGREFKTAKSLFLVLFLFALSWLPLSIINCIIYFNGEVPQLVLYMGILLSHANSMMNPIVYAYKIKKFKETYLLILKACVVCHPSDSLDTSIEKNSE
How it was run: (§2)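 Radioligand binding to membranes from CHO cells expressing the human receptor, run for 3 h at room temperature. Radioligands were [3H]CCPA for hA1, [3H]NECA for hA2A and [3H]HEMADO for hA3. Nonspecific binding was defined with 1 mM theophylline (hA1) or 100 µM R-PIA (hA2A, hA3). Bound ligand was separated by GF/B filtration and counted. Ki came from nonlinear fitting of competition curves using Cheng-Prusoff, as geometric means of n = 3–6 with 95% CI.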

Adenosine receptor A2b = molecular target: T2, Adenosine receptor A2b (Homo sapiens, UniProt P29275); experiment: Antagonist activity at human adenosine A2B receptor expressed in CHO cells assessed as inhibition of NECA-induced adenylyl cyclase activity after 20 mins in presence of [alpha-32P]ATP; type: functional, cell-based
T2 sequence (P29275 whole entry): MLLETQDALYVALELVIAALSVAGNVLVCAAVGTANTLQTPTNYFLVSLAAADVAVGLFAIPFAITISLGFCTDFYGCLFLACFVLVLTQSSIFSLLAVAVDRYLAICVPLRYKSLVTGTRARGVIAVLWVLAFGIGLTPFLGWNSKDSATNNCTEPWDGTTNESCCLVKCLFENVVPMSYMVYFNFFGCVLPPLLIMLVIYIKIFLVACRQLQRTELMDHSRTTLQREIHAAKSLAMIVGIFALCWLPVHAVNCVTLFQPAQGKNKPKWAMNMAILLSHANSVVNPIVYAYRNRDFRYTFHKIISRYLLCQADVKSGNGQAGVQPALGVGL
How it was run: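 Membranes from CHO cells transfected with the human A2B receptor were incubated for 20 min with 100 nM NECA, 150,000 cpm [α-32P]ATP and test compound at several concentrations. The incubation mixture contained no EGTA and no NaCl. Ki was derived from concentration-dependent inhibition of NECA-stimulated adenylyl cyclase activity (n = 3–6).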

Adenosine receptor A2a = Adenosine receptor A2a (Homo sapiens, UniProt P29274); experiment: Displacement of [3H]-NECA from human adenosine A2A receptor expressed in CHO cells after 3 hrs by topcount scintillation counting analysis; type: cell-based; how it was run: as §2
Adenosine receptor A1 = molecular target: T3, Adenosine receptor A1 (Homo sapiens, UniProt P30542); experiment: Displacement of [3H]-CCPA from human adenosine A1 receptor expressed in CHO cells after 3 hrs by topcount scintillation counting analysis; type: cell-based; how it was run: as §2
T3 sequence (P30542 whole entry): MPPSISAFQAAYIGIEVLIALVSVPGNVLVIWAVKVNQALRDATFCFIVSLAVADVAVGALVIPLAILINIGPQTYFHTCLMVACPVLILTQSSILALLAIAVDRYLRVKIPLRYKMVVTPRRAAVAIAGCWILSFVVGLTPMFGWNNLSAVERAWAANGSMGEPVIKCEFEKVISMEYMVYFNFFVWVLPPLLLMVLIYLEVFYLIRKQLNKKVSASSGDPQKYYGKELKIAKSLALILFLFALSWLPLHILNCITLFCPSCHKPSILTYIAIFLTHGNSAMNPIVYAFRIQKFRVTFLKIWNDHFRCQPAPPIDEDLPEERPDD

Homo sapiens [4] = organism: Homo sapiens; experiment: Selectivity ratio of Ki for human adenosine A1 receptor to Ki for human adenosine A2A receptor

Sequence of Adenosine receptor A2a (P29274 whole entry): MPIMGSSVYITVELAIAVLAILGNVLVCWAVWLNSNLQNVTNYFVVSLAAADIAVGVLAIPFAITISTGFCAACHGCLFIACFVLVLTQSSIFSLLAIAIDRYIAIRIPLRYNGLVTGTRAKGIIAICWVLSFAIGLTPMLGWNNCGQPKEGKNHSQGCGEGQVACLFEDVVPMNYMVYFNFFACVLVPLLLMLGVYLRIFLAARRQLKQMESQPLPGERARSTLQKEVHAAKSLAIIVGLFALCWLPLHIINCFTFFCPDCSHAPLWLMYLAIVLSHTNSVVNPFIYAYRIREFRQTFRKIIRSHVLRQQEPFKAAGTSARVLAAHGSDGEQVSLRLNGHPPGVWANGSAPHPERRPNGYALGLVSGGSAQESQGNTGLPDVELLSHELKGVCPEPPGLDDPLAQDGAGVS

SMILES | Ratio Ki (Homo sapiens [1]) | Ratio Ki [2] | Ratio Ki (Homo sapiens [3]) | Ki (Adenosine receptor A3) [µM] | Ki (Adenosine receptor A2b) [µM] | Ki (Adenosine receptor A2a) [µM] | Ki (Adenosine receptor A1) [µM] | Ratio Ki (Homo sapiens [4])
O=C(Nc1nc(Cl)c2cn(CCc3ccccc3)nc2n1)c1ccc(F)cc1 | > 50 | 0.02 | 0.02 | > 100 | > 20 | 2.06 | 2.7 | 
CC(C)n1cc2c(Cl)nc(NC(=O)Cc3ccccc3)nc2n1 |  | 0.07 | 0.17 | 27.1 | > 10 | 4.7 | 1.9 | 
Cn1cc2c(Cl)nc(N(C(=O)c3ccccc3)C(=O)c3ccccc3)nc2n1 |  | > 8.4 | 2.4 | 7.1 | > 20 | 17.5 | > 60 | 
Cn1cc2c(Cl)nc(NC(=O)c3ccccc3)nc2n1 |  | > 4.2 | 1 | 23.6 | > 20 | 24.2 | > 100 | 
CC(C)n1cc2c(Cl)nc(NC(=O)c3ccccc3)nc2n1 |  | 1.5 | 0.3 | 12.8 | > 20 | 4.6 | 19.6 | 
Nc1nc(Cl)c2cn(CCc3ccccc3)nc2n1 |  |  | > 0.03 | > 100 | > 20 | 3.7 | 4.3 | 
Cn1cc2c(Cl)nc(N)nc2n1 |  |  | > 0.09 | > 100 | > 20 | 9.1 | 29.7 | 
O=C(c1ccccc1)N(C(=O)c1ccccc1)c1nc(Cl)c2cn(CCc3ccccc3)nc2n1 |  | > 34.5 | 2 | 2.9 | > 20 | 5.4 | > 100 | 
Cn1cc2c(Cl)nc(NC(=O)Cc3ccccc3)nc2n1 |  | 2.4 | 4.5 | 6.6 | > 20 | 29.9 | 16.3 | 
O=C(Cc1ccccc1)Nc1nc(Cl)c2cn(CCc3ccccc3)nc2n1 |  | 0.5 | 0.7 | 11.4 | > 20 | 8.6 | 6.5 | 
O=C(Nc1nc(Cl)c2cn(CCc3ccccc3)nc2n1)c1ccccc1 |  | 0.4 | 0.3 | 8.6 | > 20 | 3.1 | 3.8 | 
CC(C)n1cc2c(Cl)nc(N)nc2n1 |  |  | 0.03 | > 100 | > 10 | 3.3 | 9 | 
CC(C)(C)Cn1cc2c(Cl)nc(N)nc2n1 |  |  | > 0.6 | > 60 | > 10 | 4.1 | 12 | 
CC(C)n1cc2c(Cl)nc(N(C(=O)c3ccccc3)C(=O)c3ccccc3)nc2n1 | 8 | 1.1 | 0.1 | 6.7 | > 20 | 0.8 | 7.9 | 9.9

Next, values leading:

Ratio Ki (Homo sapiens [1]) | Ratio Ki [2] | Ratio Ki (Homo sapiens [3]) | Ki (Adenosine receptor A3) [µM] | Ki (Adenosine receptor A2b) [µM] | Ki (Adenosine receptor A2a) [µM] | Ki (Adenosine receptor A1) [µM] | Ratio Ki (Homo sapiens [4]) | SMILES
 | > 77 | > 77 | 1.3 | > 20 | > 100 | > 100 |  | CCOC(=O)c1nc(NC(=O)c2ccc(C(F)(F)F)cc2)nc2nn(CC(C)(C)C)cc12
 | 7.2 | 6.6 | 1.5 | > 20 | 9.9 | 10.8 |  | Cc1ccc(C(=O)Nc2nc(Cl)c3cn(CCc4ccccc4)nc3n2)cc1
 | > 15 | > 15 | 6.6 | > 20 | > 100 | > 100 |  | CC(C)(C)Cn1cc2c(Cl)nc(NC(=O)c3ccc(C(F)(F)F)cc3)nc2n1
 | 1.3 | 0.2 | 10.3 | > 20 | 2.7 | 13.8 |  | CC(C)n1cc2c(Cl)nc(NC(=O)c3ccc(C(F)(F)F)cc3)nc2n1
 | 2.7 | 0.3 | 5.9 | > 10 | 2.2 | 16.5 |  | CC(C)(C)Cn1cc2c(Cl)nc(NC(=O)c3ccc(F)cc3)nc2n1
 | > 15.3 | > 15.3 | 6.5 | > 20 | > 100 | > 100 |  | CC(C)(C)Cn1cc2c(Cl)nc(N(C(=O)c3ccccc3)C(=O)c3ccccc3)nc2n1
91 |  | 0.01 | > 100 | > 20 | 1.1 | 4.1 |  | Cc1ccc(C(=O)Nc2nc(Cl)c3cn(C(C)C)nc3n2)cc1
 | > 21.4 | 5.8 | 2.8 | > 20 | 16.4 | > 60 |  | O=C(Nc1nc(Cl)c2cn(CCc3ccccc3)nc2n1)c1ccc(C(F)(F)F)cc1
 | 2.9 | 2.1 | 10.9 | > 20 | 23.6 | 31.9 |  | CC(C)(C)Cn1cc2c(Cl)nc(NC(=O)Cc3ccccc3)nc2n1
 | 2.2 | 0.4 | 5 | > 10 | 2.1 | 11.1 |  | Cc1ccc(C(=O)Nc2nc(Cl)c3cn(CC(C)(C)C)nc3n2)cc1
 | > 3.1 | 0.6 | 31.9 | > 20 | 20.5 | > 100 |  | Cn1cc2c(Cl)nc(NC(=O)c3ccc(F)cc3)nc2n1
 | > 7.4 | 0.8 | 13.5 | > 20 | 12 | > 100 |  | Cc1ccc(C(=O)Nc2nc(Cl)c3cn(C)nc3n2)cc1
 | > 111 | > 111 | 0.9 | > 20 | > 100 | > 100 |  | CCOC(=O)c1nc(NC(=O)c2ccc(C)cc2)nc2nn(CC(C)(C)C)cc12
> 37 |  | > 0.02 | > 60 | > 20 | 1.6 | 3.4 |  | CC(C)n1cc2c(Cl)nc(NC(=O)c3ccc(F)cc3)nc2n1
 | > 2.9 | 0.7 | 33.5 | > 20 | 25.6 | > 100 |  | Cn1cc2c(Cl)nc(NC(=O)c3ccc(C(F)(F)F)cc3)nc2n1
 | 0.3 | 0.1 | 30.3 | ≥ 10 | 3.5 | 11 |  | CC(C)(C)Cn1cc2c(Cl)nc(NC(=O)c3ccccc3)nc2n1
